Measurements as given in ChEMBL document CHEMBL1139845, “Synthesis and biological evaluation of novel 1-deoxy-1-[6-[((hetero)arylcarbonyl)hydrazino]- 9H-purin-9-yl]-N-ethyl-beta-D-ribofuranuronamide derivatives as useful templates for the development of A2B adenosine receptor agonists” (J Med Chem, 2007).

Experiments:
[1] = molecular target: T1, Adenosine receptor A1 (Homo sapiens) (UniProt P30542); test: (§1) Displacement of [3H]CHA from human adenosine A1 receptor expressed in CHO cells; type: cell-based
T1 sequence (whole entry): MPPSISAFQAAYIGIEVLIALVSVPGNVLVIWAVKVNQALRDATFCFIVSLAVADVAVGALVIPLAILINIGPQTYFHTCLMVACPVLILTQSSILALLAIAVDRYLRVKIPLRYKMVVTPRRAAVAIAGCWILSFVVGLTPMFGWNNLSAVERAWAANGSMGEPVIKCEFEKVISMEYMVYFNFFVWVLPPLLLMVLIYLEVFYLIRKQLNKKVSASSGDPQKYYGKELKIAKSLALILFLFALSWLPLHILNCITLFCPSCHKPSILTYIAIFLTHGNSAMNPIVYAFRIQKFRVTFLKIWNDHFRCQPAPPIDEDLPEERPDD
How it was run: (§2)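 Membranes from hA1 CHO cells, 50 µg protein/assay, pretreated with adenosine deaminase. Incubated with 1 nM [³H]CHA in 50 mM Tris-HCl pH 7.4 at 6–8 concentrations, 150 min at 25 °C. Nonspecific binding defined with 10 µM CHA. GF/B filtration and scintillation counting. Ki obtained by Cheng–Prusoff. Mean ± SEM of 3–4 experiments in duplicate.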

Adenosine receptor A1 = molecular target: T2, Adenosine receptor A1 (Homo sapiens, UniProt P30542); test: as §1; type: cell-based; how it was run: as §2
T2 sequence (P30542 whole entry): T1 sequence (whole entry)

[2] = molecular target: T3, Adenosine receptor A3 (Homo sapiens) (UniProt P0DMS8); test: (§3) Displacement of [125I]AB-MECA from human adenosine A3 receptor expressed in CHO cells; type: cell-based
T3 sequence (whole entry): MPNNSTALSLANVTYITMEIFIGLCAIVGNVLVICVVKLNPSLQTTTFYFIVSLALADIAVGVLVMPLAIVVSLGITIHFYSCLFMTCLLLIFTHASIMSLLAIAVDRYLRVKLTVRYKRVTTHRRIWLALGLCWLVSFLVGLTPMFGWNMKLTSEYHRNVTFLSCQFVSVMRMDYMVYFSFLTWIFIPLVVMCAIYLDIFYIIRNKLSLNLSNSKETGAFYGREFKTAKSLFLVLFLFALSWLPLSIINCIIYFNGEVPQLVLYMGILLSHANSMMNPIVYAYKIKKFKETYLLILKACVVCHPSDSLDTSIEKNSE
How it was run: (§4)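 Membranes from CHO cells expressing hA3, 50 µg protein/assay, pretreated with adenosine deaminase. Incubated with [¹²⁵I]AB-MECA in 50 mM Tris-HCl, 10 mM MgCl₂, 1 mM EDTA, pH 7.4, at 6–8 concentrations of test compound, 60 min at 37 °C. Nonspecific binding defined with 1 µM AB-MECA. GF/B filtration. Ki obtained by Cheng–Prusoff. Mean ± SEM of 3–4 experiments in duplicate.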

Adenosine receptor A3 = molecular target: T4, Adenosine receptor A3 (Homo sapiens, UniProt P0DMS8); test: as §3; type: cell-based; how it was run: as §4
T4 sequence (P0DMS8 whole entry): T3 sequence (whole entry)

[3] = molecular target: T5, Adenosine receptor A2b (Homo sapiens) (UniProt P29275); test: (§5) Activity at human adenosine A2B receptor expressed in CHO cells assessed as stimulation of cAMP levels; type: functional, cell-based; set-up: concentration or dose not given beside the values
T5 sequence (whole entry): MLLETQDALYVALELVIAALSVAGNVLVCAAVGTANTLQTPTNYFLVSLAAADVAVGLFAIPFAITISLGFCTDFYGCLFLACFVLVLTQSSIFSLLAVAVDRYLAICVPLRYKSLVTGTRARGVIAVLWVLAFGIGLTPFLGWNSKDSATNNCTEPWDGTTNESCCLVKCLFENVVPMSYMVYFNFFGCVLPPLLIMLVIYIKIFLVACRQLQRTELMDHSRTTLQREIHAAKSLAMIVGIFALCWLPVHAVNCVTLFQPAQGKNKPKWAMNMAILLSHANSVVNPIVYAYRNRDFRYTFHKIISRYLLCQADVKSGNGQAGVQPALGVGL
How it was run: (§6)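 Whole CHO cells transfected with human A2B (1 × 10⁶ cells/assay), preincubated 10 min at 37 °C with adenosine deaminase 2 IU/mL and Ro 20-1724 as PDE inhibitor. Ligands (1 nM to 10 µM) were then added for 5 min. Stopped with cold 6% TCA and ether-extracted. cAMP measured by competition binding to bovine adrenal binding protein with [³H]cAMP. Mean ± SEM of 3–4 experiments in duplicate.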

Adenosine receptor A2b = molecular target: T6, Adenosine receptor A2b (Homo sapiens, UniProt P29275); test: as §5; type: functional, cell-based; how it was run: as §6
T6 sequence (P29275 whole entry): T5 sequence (whole entry)

Adenosine receptor A2a = Adenosine receptor A2a (Homo sapiens, UniProt P29274); test: Displacement of [3H]CGS-21680 from human adenosine A2A receptor expressed in CHO cells; type: cell-based; set-up: concentration or dose not given beside the values
Chain of Adenosine receptor A2a (P29274 whole entry): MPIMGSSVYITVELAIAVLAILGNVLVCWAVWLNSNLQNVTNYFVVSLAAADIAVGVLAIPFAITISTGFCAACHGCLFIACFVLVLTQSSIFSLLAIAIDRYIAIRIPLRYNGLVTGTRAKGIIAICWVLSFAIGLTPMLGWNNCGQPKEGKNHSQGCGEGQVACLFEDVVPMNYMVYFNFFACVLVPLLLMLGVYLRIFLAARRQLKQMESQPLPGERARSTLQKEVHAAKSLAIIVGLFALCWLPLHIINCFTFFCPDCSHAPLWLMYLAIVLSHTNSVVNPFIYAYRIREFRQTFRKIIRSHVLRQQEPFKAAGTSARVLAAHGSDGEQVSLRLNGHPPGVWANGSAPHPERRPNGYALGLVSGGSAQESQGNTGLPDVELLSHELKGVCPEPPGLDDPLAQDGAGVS

Structure (SMILES) | Activity [1] | Ki (Adenosine receptor A1) | Activity [2] | Ki (Adenosine receptor A3) | Activity [3] | EC50 (Adenosine receptor A2b) | Activity (Adenosine receptor A2a) | Ki (Adenosine receptor A2a) | Activity ([3]; filed as agonist)
CCNC(=O)[C@H]1O[C@@H](n2cnc3c(NNC(=O)c4cc(-c5ccccc5)on4)nc(Cl)nc32)[C@H](O)[C@@H]1O | 5% | > 5 µM | 15% | > 5 µM | 24% | > 5 µM | 2% | > 5 µM | –
CCNC(=O)[C@H]1O[C@@H](n2cnc3c(NNC(=O)c4sccc4C)nc(Cl)nc32)[C@H](O)[C@@H]1O | – | 1.6 µM | 9% | > 5 µM | – | – | – | 3.8 µM | –
CCNC(=O)[C@H]1O[C@@H](n2cnc3c(NNC(=O)c4cc(C)on4)nc(Cl)nc32)[C@H](O)[C@@H]1O | 7% | > 5 µM | 16% | > 5 µM | 21% | > 5 µM | 3% | > 5 µM | –
CCNC(=O)[C@H]1O[C@@H](n2cnc3c(NNC(=O)c4ccc[nH]4)nc(Cl)nc32)[C@H](O)[C@@H]1O | – | – | 11% | > 5 µM | – | – | – | 3.2 µM | –
CCNC(=O)[C@H]1O[C@@H](n2cnc3c(NNC(=O)Cc4cccs4)nc(Cl)nc32)[C@H](O)[C@@H]1O | – | – | – | 0.025 µM | – | – | – | – | –
CCNC(=O)[C@H]1O[C@@H](n2cnc3c(NNC(=O)c4ccc(Cl)cc4)ncnc32)[C@H](O)[C@@H]1O | 5% | > 5 µM | 20% | > 5 µM | 6% | > 5 µM | 8% | > 5 µM | –
CCNC(=O)[C@H]1O[C@@H](n2cnc3c(NNC(=O)c4ccc(C)o4)ncnc32)[C@H](O)[C@@H]1O | – | – | 15% | > 5 µM | – | – | – | 1.6 µM | –
CCNC(=O)[C@H]1O[C@@H](n2cnc3c(NNC(=O)c4cccnc4)ncnc32)[C@H](O)[C@@H]1O | 11% | > 5 µM | 17% | > 5 µM | 9% | > 5 µM | 7% | > 5 µM | –
CCNC(=O)[C@H]1O[C@@H](n2cnc3c(NNC(=O)c4ccco4)nc(Cl)nc32)[C@H](O)[C@@H]1O | – | 3.5 µM | 26% | > 5 µM | – | – | – | 4.95 µM | –
CCNC(=O)[C@H]1O[C@@H](n2cnc3c(NNC(=O)c4ccccc4)nc(Cl)nc32)[C@H](O)[C@@H]1O | 37% | > 5 µM | 45% | > 5 µM | 5% | > 5 µM | 40% | > 5 µM | –
CCNC(=O)[C@H]1O[C@@H](n2cnc3c(NNC(=O)c4ccco4)ncnc32)[C@H](O)[C@@H]1O | – | 1.05 µM | 23% | > 5 µM | – | – | – | 1.55 µM | Agonist
CCNC(=O)[C@H]1O[C@@H](n2cnc3c(NNC(=O)c4ccc(C)s4)ncnc32)[C@H](O)[C@@H]1O | – | 1.1 µM | 19% | > 5 µM | – | – | – | 2.1 µM | –
CCNC(=O)[C@H]1O[C@@H](n2cnc3c(NNC(=O)c4ccsc4)nc(Cl)nc32)[C@H](O)[C@@H]1O | – | – | 18% | > 5 µM | – | – | – | 3.3 µM | –
CCNC(=O)[C@H]1O[C@@H](n2cnc3c(NNC(=O)c4nc([N+](=O)[O-])cn4C)ncnc32)[C@H](O)[C@@H]1O | 7% | > 5 µM | 11% | > 5 µM | 14% | > 5 µM | 12% | > 5 µM | –
CCNC(=O)[C@H]1O[C@@H](n2cnc3c(NNC(=O)c4ccc(Br)o4)ncnc32)[C@H](O)[C@@H]1O | – | 0.78 µM | 13% | > 5 µM | – | 0.369 µM | – | 1.2 µM | –
CCNC(=O)[C@H]1O[C@@H](n2cnc3c(NNC(=O)c4ccccc4)ncnc32)[C@H](O)[C@@H]1O | 35% | > 5 µM | 8% | > 5 µM | 10% | > 5 µM | 18% | > 5 µM | –
CCNC(=O)[C@H]1O[C@@H](n2cnc3c(NNC(=O)c4cccs4)nc(Cl)nc32)[C@H](O)[C@@H]1O | – | – | 12% | > 5 µM | – | – | – | 1.7 µM | –
CCNC(=O)[C@H]1O[C@@H](n2cnc3c(NNC(=O)c4ccc(C)s4)nc(Cl)nc32)[C@H](O)[C@@H]1O | – | 2.6 µM | 17% | > 5 µM | – | – | – | 4.1 µM | –
